From ChEMBL document CHEMBL1141797, “Norsesquiterpenes from the brown alga Dictyopteris divaricata” (J Nat Prod, 2005)

Experiments:
Format in all cases: functional, cell-based
A549 = experiment: Cytotoxicity against human A549 cells by MTT method
How it was run: (§1)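 MTT colorimetric read-out of cell viability, expressed as IC50 in µg/mL. Human tumour lines by origin: A549 lung adenocarcinoma, BGC-823 stomach cancer, MCF-7 breast cancer, Bel7402 hepatoma, HCT-8 colon cancer.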

BGC-823 = experiment: Cytotoxicity against human BGC823 cells by MTT method; how it was run: as §1
MCF7 = experiment: Cytotoxicity against human MCF7 cells by MTT method; how it was run: as §1
Bel-7402 = experiment: Cytotoxicity against human Bel7402 cells by MTT method; how it was run: as §1
HCT-8 = experiment: Cytotoxicity against human HCT8 cells by MTT method; how it was run: as §1

Measured: IC50

CC(C)[C@@H]1CC[C@@H](C)[C@]2(O)CC(=O)C=C12
> 10 µg/mL: all assays above

CC(C)[C@@H]1CC[C@@H](C)[C@@]2(O)CC(=O)C=C12
> 10 µg/mL: all assays above

CC(C)[C@H]1CC[C@H](C)C2=CC(=O)C[C@@]21O
> 10 µg/mL: all assays above

CC(C)[C@@H]1CC[C@@H](C)[C@]2(O)CCC(=O)C=C12
> 10 µg/mL: all assays above
